ChEMBL document CHEMBL3108740, “Design, synthesis, and biological evaluation of 1-phenylpyrazolo[3,4-e]pyrrolo[3,4-g]indolizine-4,6(1H,5H)-diones as new glycogen synthase kinase-3β inhibitors” (J Med Chem, 2013)
Converted amounts (≈) assume the structure as drawn. Values belong to the compound of their own block, whether it stands above or below them. The source made the active and inactive calls. The calls are words filed in the database; no cut-off is given here.

Columns and labels:
[1] = biological target: T1, Glycogen synthase kinase-3 beta (Homo sapiens, UniProt P49841); experiment: Inhibition of GSK-3beta (unknown origin) using (RREGGMSRPAS(p)VDG as substrate assessed as 32P[gamma-ATP] incorporation into substrate after 15 mins by autoradiography
Target sequence in this assay (P49841 whole entry): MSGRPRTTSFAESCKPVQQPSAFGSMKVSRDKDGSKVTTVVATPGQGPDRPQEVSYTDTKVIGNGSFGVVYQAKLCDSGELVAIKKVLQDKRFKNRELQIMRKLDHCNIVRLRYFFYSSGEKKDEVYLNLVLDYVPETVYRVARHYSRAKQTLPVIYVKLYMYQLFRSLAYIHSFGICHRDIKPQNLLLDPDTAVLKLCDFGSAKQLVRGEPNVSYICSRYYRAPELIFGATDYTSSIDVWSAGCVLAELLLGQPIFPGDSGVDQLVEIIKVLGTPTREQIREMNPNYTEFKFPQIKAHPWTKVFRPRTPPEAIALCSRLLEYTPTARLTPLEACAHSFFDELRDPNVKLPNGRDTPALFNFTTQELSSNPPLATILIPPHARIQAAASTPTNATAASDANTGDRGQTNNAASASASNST

[2] = biological target: T1, Glycogen synthase kinase-3 beta; experiment: Inhibition of human GSK-3beta-mediated tau phosphorylation in doxycycline/synthetic tau fibril-induced HEK293 cells assessed as increase in faster-mobility 17025 band at 1 uM after 48 hrs by Immunoblotting analysis; assay type: cell-based
Procedure, shortened: (§1)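 HEK-293 cells express full-length 4-repeat tau (T40) carrying P301L under a doxycycline-regulated promoter. Doxycycline induces expression; 48 h later cells are seeded with synthetic fibrils made from recombinant tau. They are then treated with 1 µM compound or vehicle for 48 h, with non-fibril cells as controls. Lysates are immunoblotted with AT180 (pT231/pS235), 17025 (total tau) and GAPDH as loading control.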
Target sequence in this assay (P49841 whole entry, looked up): as the sequence (P49841 whole entry) above

[3] = biological target: T1, Glycogen synthase kinase-3 beta; experiment: Inhibition of human GSK-3beta-mediated tau phosphorylation in doxycycline/synthetic tau fibril-induced HEK293 cells assessed as increase in faster-migrating AT180 band at 1 uM after 48 hrs by Immunoblotting analysis; assay type: cell-based; procedure, shortened: as §1
Target sequence in this assay (P49841 whole entry, looked up): as the sequence (P49841 whole entry) above

[4] = biological target: T1, Glycogen synthase kinase-3 beta; experiment: Inhibition of GSK3beta in human NCI/ADR-RES cells up to 5 uM; assay type: cell-based
Procedure, shortened: (§2)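 Ovarian carcinoma OVCAR-8 cells and their cognate P-glycoprotein-overexpressing line NCI/ADR-RES. Compound tested at concentrations up to 5 µM.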
Target sequence in this assay (P49841 whole entry, looked up): as the sequence (P49841 whole entry) above

[5] = biological target: Serine/threonine-protein kinase RAF and Dual specificity mitogen-activated protein kinase kinase 1 (Raf/MEK) (Homo sapiens) (UniProt P04049+Q02750); experiment: Inhibition of human RAF1/MEK1 at 1 uM; assay type: protein assay
Procedure, shortened: (§3)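 Selectivity panel of 17 human protein kinases, each tested at a single 1 µM concentration. Read-out was percent inhibition of kinase activity. Values are the average of two independent measurements.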

[6] = biological target: cAMP-dependent protein kinase catalytic subunit alpha (Homo sapiens) (UniProt P17612); experiment: Inhibition of human PKAalpha at 1 uM; procedure, shortened: as §3
[7] = biological target: T2, Serine/threonine-protein kinase Sgk1 (Homo sapiens) (UniProt O00141); experiment: Inhibition of human recombinant SGK1 using ATP/Ulight-RRRSLLE as substrate at 1 uM after 30 mins by LANCE assay; procedure, shortened: as §3
T2 sequence (whole entry): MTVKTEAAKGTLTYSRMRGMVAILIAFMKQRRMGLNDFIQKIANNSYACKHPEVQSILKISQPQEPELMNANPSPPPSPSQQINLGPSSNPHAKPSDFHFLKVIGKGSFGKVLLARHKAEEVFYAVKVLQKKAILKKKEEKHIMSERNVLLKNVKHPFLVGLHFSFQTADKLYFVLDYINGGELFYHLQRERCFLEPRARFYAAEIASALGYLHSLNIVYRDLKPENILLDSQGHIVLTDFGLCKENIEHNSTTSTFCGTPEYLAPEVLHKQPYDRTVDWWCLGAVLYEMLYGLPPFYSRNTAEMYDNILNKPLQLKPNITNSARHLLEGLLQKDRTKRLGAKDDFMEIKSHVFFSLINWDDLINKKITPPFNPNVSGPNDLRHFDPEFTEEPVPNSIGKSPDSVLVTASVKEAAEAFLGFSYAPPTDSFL

[8] = biological target: Rho-associated protein kinase 1 (Homo sapiens) (UniProt Q13464); experiment: Inhibition of human recombinant ROCK1 using ATP/Ulight-RRRSLLE as substrate at 1 uM after 30 mins by LANCE assay; procedure, shortened: as §3
Sequence of Rho-associated protein kinase 1 (Homo sapiens) (Q13464 2-1354 limits assumed): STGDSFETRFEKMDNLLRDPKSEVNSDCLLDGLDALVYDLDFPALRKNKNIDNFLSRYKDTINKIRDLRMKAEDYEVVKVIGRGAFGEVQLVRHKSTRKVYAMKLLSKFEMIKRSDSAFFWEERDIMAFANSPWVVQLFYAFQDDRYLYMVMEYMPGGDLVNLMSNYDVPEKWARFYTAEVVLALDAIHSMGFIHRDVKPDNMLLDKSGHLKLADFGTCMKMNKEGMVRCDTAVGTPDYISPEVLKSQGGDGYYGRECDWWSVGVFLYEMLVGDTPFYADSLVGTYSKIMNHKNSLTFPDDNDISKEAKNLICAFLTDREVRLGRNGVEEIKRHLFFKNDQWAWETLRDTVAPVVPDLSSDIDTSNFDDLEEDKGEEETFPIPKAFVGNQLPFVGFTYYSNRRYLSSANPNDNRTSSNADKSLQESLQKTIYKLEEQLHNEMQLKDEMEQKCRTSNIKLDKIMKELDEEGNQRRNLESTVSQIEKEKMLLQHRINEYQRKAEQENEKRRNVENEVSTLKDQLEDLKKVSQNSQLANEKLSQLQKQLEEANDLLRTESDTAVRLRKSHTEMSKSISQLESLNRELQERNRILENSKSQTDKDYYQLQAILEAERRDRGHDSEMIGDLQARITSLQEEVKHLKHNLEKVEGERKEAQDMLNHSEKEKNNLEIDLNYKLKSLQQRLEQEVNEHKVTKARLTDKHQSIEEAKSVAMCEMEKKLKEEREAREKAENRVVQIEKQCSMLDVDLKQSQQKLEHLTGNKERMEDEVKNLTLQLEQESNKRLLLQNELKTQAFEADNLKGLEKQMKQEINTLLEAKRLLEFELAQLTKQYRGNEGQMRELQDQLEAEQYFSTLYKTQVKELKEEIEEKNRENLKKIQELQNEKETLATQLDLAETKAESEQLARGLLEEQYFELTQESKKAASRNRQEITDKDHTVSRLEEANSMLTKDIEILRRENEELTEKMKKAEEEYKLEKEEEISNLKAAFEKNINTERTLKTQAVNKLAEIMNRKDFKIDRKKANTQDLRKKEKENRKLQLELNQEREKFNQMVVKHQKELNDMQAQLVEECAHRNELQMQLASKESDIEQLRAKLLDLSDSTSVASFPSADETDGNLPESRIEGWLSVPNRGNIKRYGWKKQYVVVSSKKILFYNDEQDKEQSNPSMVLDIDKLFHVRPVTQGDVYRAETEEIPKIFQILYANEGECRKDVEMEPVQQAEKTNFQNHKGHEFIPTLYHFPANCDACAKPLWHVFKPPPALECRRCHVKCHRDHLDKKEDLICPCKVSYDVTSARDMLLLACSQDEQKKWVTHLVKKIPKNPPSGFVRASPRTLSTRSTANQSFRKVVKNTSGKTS

[9] = biological target: Proto-oncogene tyrosine-protein kinase receptor Ret (Homo sapiens) (UniProt P07949); experiment: Inhibition of human recombinant RET expressed in insect cells using ATP/biotinyl-betaAbetaAbetaAAEEEEYFELVAKKK as substrate at 1 uM after 30 mins by HTRF assay; procedure, shortened: as §3
Sequence of Proto-oncogene tyrosine-protein kinase receptor Ret (Homo sapiens) (P07949 whole entry): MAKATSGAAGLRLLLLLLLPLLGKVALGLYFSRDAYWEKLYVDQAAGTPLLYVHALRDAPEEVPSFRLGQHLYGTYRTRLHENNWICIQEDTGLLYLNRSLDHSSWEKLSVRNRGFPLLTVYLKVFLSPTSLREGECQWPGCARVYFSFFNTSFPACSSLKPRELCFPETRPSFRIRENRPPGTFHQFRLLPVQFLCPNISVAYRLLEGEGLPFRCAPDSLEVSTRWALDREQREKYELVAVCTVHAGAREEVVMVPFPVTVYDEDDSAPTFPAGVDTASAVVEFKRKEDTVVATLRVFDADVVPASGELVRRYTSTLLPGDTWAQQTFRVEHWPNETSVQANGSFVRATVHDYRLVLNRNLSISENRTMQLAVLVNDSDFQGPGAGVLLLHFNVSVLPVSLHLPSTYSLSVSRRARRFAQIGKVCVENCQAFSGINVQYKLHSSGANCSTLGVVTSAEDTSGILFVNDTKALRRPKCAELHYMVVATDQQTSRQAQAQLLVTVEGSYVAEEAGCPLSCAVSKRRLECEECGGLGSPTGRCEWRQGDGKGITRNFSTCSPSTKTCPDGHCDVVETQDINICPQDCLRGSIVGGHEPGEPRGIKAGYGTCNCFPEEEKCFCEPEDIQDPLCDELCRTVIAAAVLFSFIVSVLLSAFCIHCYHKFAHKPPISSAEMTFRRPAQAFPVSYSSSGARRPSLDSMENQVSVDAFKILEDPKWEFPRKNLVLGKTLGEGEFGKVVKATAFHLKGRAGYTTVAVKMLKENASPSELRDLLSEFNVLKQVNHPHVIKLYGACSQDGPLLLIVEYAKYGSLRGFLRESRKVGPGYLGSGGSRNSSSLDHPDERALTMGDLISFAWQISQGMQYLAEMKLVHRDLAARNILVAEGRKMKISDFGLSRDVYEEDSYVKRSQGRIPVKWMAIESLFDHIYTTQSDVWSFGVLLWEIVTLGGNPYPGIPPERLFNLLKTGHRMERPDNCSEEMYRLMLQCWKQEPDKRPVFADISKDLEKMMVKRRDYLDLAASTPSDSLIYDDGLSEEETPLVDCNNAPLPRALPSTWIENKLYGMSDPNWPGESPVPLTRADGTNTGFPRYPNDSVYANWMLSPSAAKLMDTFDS

[10] = species: Homo sapiens; experiment: Inhibition of human recombinant PKA alpha expressed in Escherichia coli using ATP/Ulight-RRRSLLE as substrate at 1 uM after 10 mins by LANCE assay
Procedure, shortened: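 Single-concentration (1 µM) percent inhibition within a 17-member human kinase panel. Values are the average of two independent measurements.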

[11] = biological target: T1, Glycogen synthase kinase-3 beta; experiment: Inhibition of human GSK-3beta-mediated tau phosphorylation in doxycycline/synthetic tau fibril-induced HEK293 cells assessed as decrease in slow mobility of AT180 band at 1 uM after 48 hrs by Immunoblotting analysis; assay type: cell-based; procedure, shortened: as §1
Target sequence in this assay (P49841 whole entry, looked up): as the sequence (P49841 whole entry) above

[12] = biological target: T3, Mitogen-activated protein kinase 13 (Homo sapiens) (UniProt O15264); experiment: Inhibition of human recombinant P38delta expressed in Escherichia coli using ATP/Ulight-CFFKNIVTPRTPPPSQGK-amide as substrate at 1 uM after 15 mins by LANCE assay; procedure, shortened: as §3
T3 sequence (whole entry): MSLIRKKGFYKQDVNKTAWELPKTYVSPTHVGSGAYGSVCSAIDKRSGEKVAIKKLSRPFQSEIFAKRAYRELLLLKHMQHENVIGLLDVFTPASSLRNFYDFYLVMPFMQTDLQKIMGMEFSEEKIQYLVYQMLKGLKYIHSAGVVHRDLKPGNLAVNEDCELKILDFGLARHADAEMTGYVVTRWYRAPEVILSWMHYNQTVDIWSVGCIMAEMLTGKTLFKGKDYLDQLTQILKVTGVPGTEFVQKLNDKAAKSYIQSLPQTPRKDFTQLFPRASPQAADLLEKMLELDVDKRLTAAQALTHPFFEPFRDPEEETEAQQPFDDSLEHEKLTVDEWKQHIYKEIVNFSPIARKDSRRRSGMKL

[13] = biological target: Leucine-rich repeat serine/threonine-protein kinase 2 (Homo sapiens) (UniProt Q5S007); experiment: Inhibition of human recombinant LRRK2 expressed in insect cells using ATP/Ulight-RRRSLLE as substrate at 1 uM after 60 mins by LANCE assay; procedure, shortened: as §3
[14] = biological target: Vascular endothelial growth factor receptor 2 (Homo sapiens) (UniProt P35968); experiment: Inhibition of human recombinant VGFR2 expressed in insect sf9 cells using ATP/Ulight-CAGAGAIETDKEYYTVKD as substrate at 1 uM after 60 mins by LANCE assay; procedure, shortened: as §3
[15] = biological target: Mitogen-activated protein kinase 3 (Homo sapiens) (UniProt P27361); experiment: Inhibition of human recombinant ERK1 expressed in Escherichia coli using ATP/Ulight-CFFKNIVTPRTPPPSQGK-amide as substrate at 1 uM after 30 mins by LANCE assay; procedure, shortened: as §3
[16] = biological target: Cyclin-dependent kinase 5/CDK5 activator 1 (Homo sapiens) (UniProt Q00535+Q15078); experiment: Inhibition of human recombinant CDK5/p35 expressed in insect cells using ATP/Ulight-CFFKNIVTPRTPPPSQGK-amide as substrate at 1 uM after 60 mins by LANCE assay; procedure, shortened: as §3
Sequence of Cyclin-dependent kinase 5/CDK5 activator 1 (Homo sapiens) (Q00535 whole entry): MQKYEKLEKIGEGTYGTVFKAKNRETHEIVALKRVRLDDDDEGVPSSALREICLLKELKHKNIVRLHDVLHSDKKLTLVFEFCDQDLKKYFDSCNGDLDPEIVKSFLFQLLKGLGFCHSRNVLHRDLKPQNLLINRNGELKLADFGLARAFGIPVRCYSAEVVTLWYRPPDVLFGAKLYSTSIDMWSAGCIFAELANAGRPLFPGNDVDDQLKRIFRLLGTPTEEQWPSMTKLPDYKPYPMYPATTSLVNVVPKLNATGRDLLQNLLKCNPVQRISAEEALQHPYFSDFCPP
Sequence of Cyclin-dependent kinase 5/CDK5 activator 1 (Homo sapiens) (Q15078 99-307 partner limits assumed): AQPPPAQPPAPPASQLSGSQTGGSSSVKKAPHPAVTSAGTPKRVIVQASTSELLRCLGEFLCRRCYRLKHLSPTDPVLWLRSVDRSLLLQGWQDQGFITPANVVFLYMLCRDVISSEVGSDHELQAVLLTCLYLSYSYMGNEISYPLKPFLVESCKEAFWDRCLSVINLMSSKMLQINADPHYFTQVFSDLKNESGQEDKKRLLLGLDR

[17] = biological target: Calcium/calmodulin-dependent protein kinase type II subunit alpha (Homo sapiens) (UniProt Q9UQM7); experiment: Inhibition of human recombinant CaMK2alpha using ATP/Ulight-CGSGSGRPRTSSFAEG as substrate at 1 uM after 30 mins by LANCE assay; procedure, shortened: as §3
[18] = biological target: Tyrosine-protein kinase Fyn (Homo sapiens) (UniProt P06241); experiment: Inhibition of human recombinant Fyn expressed in insect cells using ATP/biotinyl-betaAbetaAbetaAYQAEENTYDEYEN as substrate at 1 uM after 60 mins by HTRF assay; procedure, shortened: as §3
[19] = biological target: Platelet-derived growth factor receptor beta (Homo sapiens) (UniProt P09619); experiment: Inhibition of human recombinant PDGFRbeta expressed in insect cells using ATP/Ulight-PolyGAT[EAY(1:1:1)]n as substrate at 1 uM after 30 mins by LANCE assay; procedure, shortened: as §3
Sequence of Platelet-derived growth factor receptor beta (Homo sapiens) (P09619 whole entry): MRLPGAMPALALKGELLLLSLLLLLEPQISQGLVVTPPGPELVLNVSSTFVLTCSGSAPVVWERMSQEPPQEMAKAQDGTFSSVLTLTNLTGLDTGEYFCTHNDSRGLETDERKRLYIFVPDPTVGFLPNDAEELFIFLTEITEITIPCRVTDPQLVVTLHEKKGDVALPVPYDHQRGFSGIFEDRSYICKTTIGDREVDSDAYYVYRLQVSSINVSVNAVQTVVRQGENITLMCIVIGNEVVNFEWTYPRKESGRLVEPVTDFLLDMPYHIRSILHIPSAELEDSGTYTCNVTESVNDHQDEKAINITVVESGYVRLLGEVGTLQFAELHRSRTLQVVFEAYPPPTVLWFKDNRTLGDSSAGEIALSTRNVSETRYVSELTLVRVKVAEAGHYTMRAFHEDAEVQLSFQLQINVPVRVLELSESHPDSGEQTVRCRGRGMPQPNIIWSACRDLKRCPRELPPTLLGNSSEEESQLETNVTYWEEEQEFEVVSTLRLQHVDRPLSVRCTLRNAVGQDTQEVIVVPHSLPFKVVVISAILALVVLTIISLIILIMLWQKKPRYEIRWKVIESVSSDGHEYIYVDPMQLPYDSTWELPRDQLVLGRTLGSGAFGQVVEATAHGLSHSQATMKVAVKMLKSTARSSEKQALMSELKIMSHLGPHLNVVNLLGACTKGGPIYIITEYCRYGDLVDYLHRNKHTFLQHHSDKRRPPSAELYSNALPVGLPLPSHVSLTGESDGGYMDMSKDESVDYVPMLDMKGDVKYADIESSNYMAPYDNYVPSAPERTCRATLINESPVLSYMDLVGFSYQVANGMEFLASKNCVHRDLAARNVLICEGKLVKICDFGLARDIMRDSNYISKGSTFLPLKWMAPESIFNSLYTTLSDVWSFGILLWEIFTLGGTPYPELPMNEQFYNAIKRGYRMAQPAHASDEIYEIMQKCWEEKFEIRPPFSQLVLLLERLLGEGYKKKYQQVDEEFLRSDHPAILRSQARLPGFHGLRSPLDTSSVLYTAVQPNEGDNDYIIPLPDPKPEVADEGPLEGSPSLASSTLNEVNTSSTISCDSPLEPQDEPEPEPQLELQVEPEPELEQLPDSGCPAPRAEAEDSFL

[20] = biological target: Receptor-type tyrosine-protein kinase FLT3 (Homo sapiens) (UniProt P36888); experiment: Inhibition of human FLT3 at 1 uM; procedure, shortened: as §3
[21] = biological target: Glycogen synthase kinase-3 alpha (Homo sapiens) (UniProt P49840); experiment: Inhibition of human recombinant GSK-3alpha using ATP/Ulight-CFFKNIVTPRTPPPSQGK-amide as substrate at 1 uM after 60 mins by LANCE assay; procedure, shortened: as §3
[22] = biological target: T4, Aurora kinase A (Homo sapiens) (UniProt O14965); experiment: Inhibition of human recombinant Aurora A expressed in insect sf21 cells using ATP/Ulight-RRRSLLE as substrate at 1 uM after 15 mins by LANCE assay; procedure, shortened: as §3
T4 sequence (whole entry): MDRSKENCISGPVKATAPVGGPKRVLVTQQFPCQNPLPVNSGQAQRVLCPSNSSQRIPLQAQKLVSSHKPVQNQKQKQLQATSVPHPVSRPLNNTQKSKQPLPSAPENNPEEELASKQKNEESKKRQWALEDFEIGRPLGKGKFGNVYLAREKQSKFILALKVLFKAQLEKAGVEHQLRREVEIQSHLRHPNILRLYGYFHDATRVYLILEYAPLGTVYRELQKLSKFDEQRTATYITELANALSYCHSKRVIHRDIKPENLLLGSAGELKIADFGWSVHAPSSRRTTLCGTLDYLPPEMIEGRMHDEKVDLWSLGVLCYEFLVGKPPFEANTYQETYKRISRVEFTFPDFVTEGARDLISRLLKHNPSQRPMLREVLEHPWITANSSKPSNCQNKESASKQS

[23] = species: Homo sapiens; experiment: Selectivity ratio of IC50 for human recombinant CDK2 to IC50 for GSK-3beta (unknown origin)
[24] = biological target: Cyclin-dependent kinase 2 (Homo sapiens, UniProt P24941); experiment: Inhibition of human recombinant CDK2 using ATP/Ulight-CFFKNIVTPRTPPPSQGK-amide as substrate after 30 mins by LANCE assay
[25] = Aqueous solubility of the compound at pH 7.4; assay type: physicochemical
[26] = biological target: T1, Glycogen synthase kinase-3 beta; experiment: Inhibition of GSK3beta in human OVCAR8 cells up to 5 uM; assay type: cell-based; settings: OVCAR-8; procedure, shortened: as §2
Target sequence in this assay (P49841 whole entry, looked up): as the sequence (P49841 whole entry) above

IC50 [1]: 1210 nM
SMILES: Cc1ccccc1-n1ncc2c3c(c4cccn4c21)C(=O)NC3=O

IC50 [1]: 1000 nM
SMILES: COc1ccccc1-n1ncc2c3c(c4cccn4c21)C(=O)NC3=O

IC50 [1]: 690 nM
SMILES: Cc1nn(-c2ccccc2)c2c1c1c(c3cccn32)C(=O)NC1=O

inhibition [2]: Active | inhibition [3]: Active | inhibition [4]: inactive | inhibition [5]: < 10% | inhibition [6]: < 10% | inhibition [7]: < 10% | inhibition [8]: < 10% | inhibition [9]: < 10% | inhibition [10]: < 10% | inhibition [11]: Active | inhibition [12]: < 10% | inhibition [13]: < 10% | inhibition [14]: < 10% | inhibition [15]: < 10% | inhibition [16]: < 10% | inhibition [17]: < 10% | inhibition [18]: < 10% | inhibition [19]: 13.7% | inhibition [20]: 30% | inhibition [21]: 98.3% | inhibition [22]: < 10% | Ratio IC50 [23]: > 10 | IC50 [24]: 2800 nM | IC50 [1]: 240 nM | solubility [25]: 3.1 µM (≈ 1.19 µg/mL) | inhibition [26]: inactive
SMILES: Cc1nn(-c2ccc(Cl)cc2Cl)c2c1c1c(c3cccn32)C(=O)NC1=O

IC50 [1]: 1690 nM
SMILES: O=C1NC(=O)c2c1c1cnn(-c3ccccc3)c1n1cccc21

IC50 [1]: 940 nM
SMILES: Cc1nn(-c2ccccc2Cl)c2c1c1c(c3cccn32)C(=O)NC1=O

IC50 [1]: 810 nM
SMILES: O=C1NC(=O)c2c1c1cnn(-c3ccccc3Cl)c1n1cccc21

IC50 [1]: 440 nM
SMILES: Cc1ccccc1-n1nc(C)c2c3c(c4cccn4c21)C(=O)NC3=O
